System: HEK-293T
Test: Multiplex assay against HEK293T;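 for Population Tubulin-Different-Phenotype (%): share of the cells with healthy nuclei that show this phenotype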
Format: toxicity, cell-based
Conditions: human
Procedure, shortened: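 Live cells were stained at seeding with Hoechst33342, BioTracker Green Microtubule Cytoskeleton Dye, MitoTracker Red and Annexin V Alexa Fluor 680, then imaged on a CQ1 microscope at 37°C and 5% CO2 after compound addition. CellPathfinder machine-learning gating split cells into Hoechst high-intensity objects or normal cells. Normal cells were split into healthy, pyknosed or fragmented nuclei, and pyknosed cells into mitotic or apoptotic. Tubulin, mitochondrial-mass and membrane-permeability phenotypes are per cents of healthy-nucleus cells.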

[1] = 12 h, 1 µM, compound concentration 1 uM, replicate 1
[2] = 12 h, 1 µM, compound concentration 1 uM, replicate 2
[3] = 12 h, 10 µM, compound concentration 10 uM, replicate 1
[4] = 12 h, 10 µM, compound concentration 10 uM, replicate 2
[5] = 24 h, 1 µM, compound concentration 1 uM, replicate 1
[6] = 24 h, 1 µM, compound concentration 1 uM, replicate 2
[7] = 24 h, 10 µM, compound concentration 10 uM, replicate 1
[8] = 24 h, 10 µM, compound concentration 10 uM, replicate 2
[9] = 48 h, 1 µM, compound concentration 1 uM, replicate 1
[10] = 48 h, 1 µM, compound concentration 1 uM, replicate 2
[11] = 48 h, 10 µM, compound concentration 10 uM, replicate 1
[12] = 48 h, 10 µM, compound concentration 10 uM, replicate 2

COc1ccc(NS(=O)(=O)c2sc3ccc(Cl)cc3c2C)cc1N1CCNCC1.Cl
Population Apoptotic (%) [1]: 40% | Population Fragmented Nuclei (%) [1]: 17% | Population Healthy Nuclei (%) [1]: 36% | Population Hoechst High Intensity Objects (%) [1]: 35% | Population Membrane Permeable-Phenotype (%) [1]: 5% | Population Mitochondria Different-Phenotype (%) [1]: 66% | Population Mitotic Cells (%) [1]: 59% | Population Normal (%) [1]: 64% | Population Pyknosed Nuclei (%) [1]: 45% | Population Tubulin-Different-Phenotype (%) [1]: 32% | Total Cell Count [1]: 385 | Population Apoptotic (%) [2]: 15% | Population Fragmented Nuclei (%) [2]: 5% | Population Healthy Nuclei (%) [2]: 41% | Population Hoechst High Intensity Objects (%) [2]: 3% | Population Membrane Permeable-Phenotype (%) [2]: 15% | Population Mitochondria Different-Phenotype (%) [2]: 25% | Population Mitotic Cells (%) [2]: 84% | Population Normal (%) [2]: 96% | Population Pyknosed Nuclei (%) [2]: 53% | Population Tubulin-Different-Phenotype (%) [2]: 39% | Total Cell Count [2]: 233 | Population Apoptotic (%) [3]: 71% | Population Fragmented Nuclei (%) [3]: 7% | Population Healthy Nuclei (%) [3]: 33% | Population Hoechst High Intensity Objects (%) [3]: 12% | Population Membrane Permeable-Phenotype (%) [3]: 4% | Population Mitochondria Different-Phenotype (%) [3]: 99% | Population Mitotic Cells (%) [3]: 28% | Population Normal (%) [3]: 87% | Population Pyknosed Nuclei (%) [3]: 59% | Total Cell Count [3]: 350 | Population Apoptotic (%) [4]: 57% | Population Fragmented Nuclei (%) [4]: 3% | Population Healthy Nuclei (%) [4]: 16% | Population Hoechst High Intensity Objects (%) [4]: 4% | Population Membrane Permeable-Phenotype (%) [4]: 6% | Population Mitochondria Different-Phenotype (%) [4]: 86% | Population Mitotic Cells (%) [4]: 42% | Population Normal (%) [4]: 95% | Population Pyknosed Nuclei (%) [4]: 79% | Population Tubulin-Different-Phenotype (%) [4]: 96% | Total Cell Count [4]: 186 | Population Apoptotic (%) [5]: 46% | Population Fragmented Nuclei (%) [5]: 21% | Population Healthy Nuclei (%) [5]: 40% | Population Hoechst High Intensity Objects (%) [5]: 39% | Population Membrane Permeable-Phenotype (%) [5]: 2% | Population Mitochondria Different-Phenotype (%) [5]: 61% | Population Mitotic Cells (%) [5]: 53% | Population Normal (%) [5]: 60% | Population Pyknosed Nuclei (%) [5]: 38% | Population Tubulin-Different-Phenotype (%) [5]: 43% | Total Cell Count [5]: 399 | Population Apoptotic (%) [6]: 22% | Population Fragmented Nuclei (%) [6]: 4% | Population Healthy Nuclei (%) [6]: 58% | Population Hoechst High Intensity Objects (%) [6]: 2% | Population Membrane Permeable-Phenotype (%) [6]: 4% | Population Mitochondria Different-Phenotype (%) [6]: 36% | Population Mitotic Cells (%) [6]: 77% | Population Normal (%) [6]: 97% | Population Pyknosed Nuclei (%) [6]: 36% | Population Tubulin-Different-Phenotype (%) [6]: 54% | Total Cell Count [6]: 278 | Population Apoptotic (%) [7]: 74% | Population Fragmented Nuclei (%) [7]: 10% | Population Healthy Nuclei (%) [7]: 34% | Population Hoechst High Intensity Objects (%) [7]: 21% | Population Membrane Permeable-Phenotype (%) [7]: 4% | Population Mitochondria Different-Phenotype (%) [7]: 98% | Population Mitotic Cells (%) [7]: 25% | Population Normal (%) [7]: 78% | Population Pyknosed Nuclei (%) [7]: 54% | Population Tubulin-Different-Phenotype (%) [7]: 97% | Total Cell Count [7]: 356 | Population Apoptotic (%) [8]: 90% | Population Fragmented Nuclei (%) [8]: 4% | Population Healthy Nuclei (%) [8]: 25% | Population Hoechst High Intensity Objects (%) [8]: 8% | Population Membrane Permeable-Phenotype (%) [8]: 2% | Population Mitochondria Different-Phenotype (%) [8]: 97% | Population Mitotic Cells (%) [8]: 9% | Population Normal (%) [8]: 91% | Population Pyknosed Nuclei (%) [8]: 70% | Total Cell Count [8]: 187 | Population Apoptotic (%) [9]: 47% | Population Fragmented Nuclei (%) [9]: 23% | Population Healthy Nuclei (%) [9]: 51% | Population Hoechst High Intensity Objects (%) [9]: 29% | Population Membrane Permeable-Phenotype (%) [9]: 1% | Population Mitochondria Different-Phenotype (%) [9]: 37% | Population Mitotic Cells (%) [9]: 52% | Population Normal (%) [9]: 70% | Population Pyknosed Nuclei (%) [9]: 25% | Population Tubulin-Different-Phenotype (%) [9]: 32% | Total Cell Count [9]: 493 | Population Apoptotic (%) [10]: 15% | Population Fragmented Nuclei (%) [10]: 4% | Population Healthy Nuclei (%) [10]: 81% | Population Hoechst High Intensity Objects (%) [10]: 4% | Population Membrane Permeable-Phenotype (%) [10]: 3% | Population Mitochondria Different-Phenotype (%) [10]: 9% | Population Mitotic Cells (%) [10]: 84% | Population Normal (%) [10]: 95% | Population Pyknosed Nuclei (%) [10]: 14% | Population Tubulin-Different-Phenotype (%) [10]: 41% | Total Cell Count [10]: 485 | Population Fragmented Nuclei (%) [11]: 13% | Population Healthy Nuclei (%) [11]: 39% | Population Hoechst High Intensity Objects (%) [11]: 26% | Population Membrane Permeable-Phenotype (%) [11]: 0% | Population Mitochondria Different-Phenotype (%) [11]: 100% | Population Normal (%) [11]: 73% | Population Pyknosed Nuclei (%) [11]: 47% | Population Tubulin-Different-Phenotype (%) [11]: 95% | Total Cell Count [11]: 367 | Population Apoptotic (%) [12]: 77% | Population Fragmented Nuclei (%) [12]: 4% | Population Healthy Nuclei (%) [12]: 28% | Population Hoechst High Intensity Objects (%) [12]: 15% | Population Membrane Permeable-Phenotype (%) [12]: 6% | Population Mitochondria Different-Phenotype (%) [12]: 95% | Population Mitotic Cells (%) [12]: 22% | Population Normal (%) [12]: 84% | Population Pyknosed Nuclei (%) [12]: 67% | Population Tubulin-Different-Phenotype (%) [12]: 91% | Total Cell Count [12]: 188

— ChEMBL document CHEMBL4689842, “EUbOPEN Chemogenomics Library wave 1” (2021)
